# Assay results reported in ChEMBL document CHEMBL1212762, “In vivo activity of ceftobiprole in murine skin infections due to Staphylococcus aureus and Pseudomonas aeruginosa” (Antimicrob Agents Chemother, 2010).
# Tests used:
# Staphylococcus aureus [1] = test: Antimicrobial activity against methicillin-susceptible Staphylococcus aureus Smith OC 4172 infected in SKH1 mouse assessed as log change in bacterial colony forming unit per gram of skin tissue at 1.6 mg/kg/day, sc (reference value: 1.6 deltalog CFU); type: functional; conditions: route subcutaneous
# Zone of skin [2] = test: fAUC (0-infinity) in Staphylococcus aureus infected immunocompetent SKH1 mouse skin at 50 mg/kg, sc; type: ADME, organism-based; parameters: dose 50 mg/kg, route subcutaneous; conditions: in vivo
# Method in brief: (§1)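 Female SKH1 hairless mice, immunocompetent or cyclophosphamide-neutropenic, infected s.c. with MRSA OC 8525 or P. aeruginosa OC 4354 on the Cytodex beads (left flank), sterile beads on the right. Single dose 24 h later: s.c. at the nape, or linezolid 50 mg/kg oral. Plasma and skin (DMSO homogenate) sampled over time, HPLC with diode array.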
# Zone of skin [3] = test: fCmax in immunocompetent SKH1 mouse skin at 50 mg/kg, sc; type: ADME, organism-based; parameters: dose 50 mg/kg, route subcutaneous; conditions: in vivo; method in brief: as §1
# Plasma [4] = test: fCmax in immunocompetent SKH1 mouse plasma at 12.5 mg/kg, sc; type: ADME, organism-based; parameters: dose 12.5 mg/kg, route subcutaneous; conditions: in vivo; method in brief: as §1
# [5] = Protein binding in mouse plasma; type: ADME, cell-free; conditions: read-out: PPB (converted)
# Pseudomonas aeruginosa [6] = test: Antimicrobial activity against Pseudomonas aeruginosa OC 4351 infected in immunocompromized SKH1 mouse assessed as lesion volume at 1.6 mg/kg/day, sc measured after 48 hrs postinfection (reference value: 2234 mm3); type: functional; conditions: route subcutaneous
# [7] = Tmax in immunocompromized SKH1 mouse skin at 50 mg/kg, sc; type: ADME, organism-based, Zone of skin; parameters: dose 50 mg/kg, route subcutaneous; method in brief: as §1
# Pseudomonas aeruginosa [8] = test: Antimicrobial activity against Pseudomonas aeruginosa OC 4354 infected in immunocompromized SKH1 mouse assessed as lesion volume at 100 mg/kg/day, sc measured after 48 hrs postinfection (reference value: 2195 mm3); type: functional; conditions: route subcutaneous
# [9] = Tmax in Staphylococcus aureus infected […] SKH1 mouse skin at 50 mg/kg, sc; type: ADME, organism-based, Zone of skin; parameters: dose 50 mg/kg, route subcutaneous
# [10] = Tmax in Staphylococcus aureus infected immunocompetent SKH1 mouse skin at 50 mg/kg, sc; type: ADME, organism-based, Zone of skin; parameters: dose 50 mg/kg, route subcutaneous; method in brief: as §1
# Staphylococcus aureus [11] = test: Antimicrobial activity against methicillin-susceptible Staphylococcus aureus Smith OC 4172 infected in SKH1 mouse assessed as log change in bacterial colony forming unit per gram of skin tissue at 25 mg/kg/day, sc (reference value: 1.6 deltalog CFU); type: functional; conditions: route subcutaneous
# Method in brief: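 Female hairless immunocompetent SKH1 mice were anaesthetised and injected s.c. with 0.2 ml Cytodex bead inoculum (0.1% vol/vol beads in BHI; 6.7–7.0 log10 CFU/mouse): MSSA OC 4172 in the left flank, MRSA OC 8525 in the right. Drug was given at 1, 3, 25 and 27 h post-infection. At 48 h, flank lesions were excised, weighed and homogenised in saline, then plated on TSA (18 h, 37°C). The value is Δlog CFU/g versus the inoculum, from 5 mice/dose, run twice and pooled.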
# Zone of skin [12] = test: fAUC (0-infinity) in immunocompetent SKH1 mouse skin at 50 mg/kg, sc; type: ADME, organism-based; parameters: dose 50 mg/kg, route subcutaneous; conditions: in vivo; method in brief: as §1
# Plasma [13] = test: fCmax in immunocompromized SKH1 mouse plasma at 50 mg/kg, sc; type: ADME, organism-based; parameters: dose 50 mg/kg, route subcutaneous; conditions: in vivo; method in brief: as §1
# Staphylococcus aureus [14] = test: Antimicrobial activity against methicillin-susceptible Staphylococcus aureus Smith OC 4172 infected in SKH1 mouse assessed as log change in bacterial colony forming unit per gram of skin tissue at 100 mg/kg/day, sc (reference value: 1.6 deltalog CFU); type: functional; conditions: route subcutaneous
# Pseudomonas aeruginosa [15] = test: Antimicrobial activity against Pseudomonas aeruginosa OC 4351 assessed as inhibition of growth by broth microdilution method; type: functional
# Pseudomonas aeruginosa [16] = test: Antimicrobial activity against Pseudomonas aeruginosa OC 4354 infected in immunocompromized SKH1 mouse assessed as log change in bacterial colony forming unit at 6.2 mg/kg/day, sc; type: functional; conditions: route subcutaneous
# Method in brief: (§2)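 Female SKH1 hairless mice made neutropenic with ip cyclophosphamide (150 mg/kg 5 days and 100 mg/kg 1 day before infection). 0.2 ml s.c. Cytodex bead (0.1% vol/vol) inoculum in BHI: OC 4351 left flank, OC 4354 right flank. Drug s.c. at 1, 3, 25, 27 h postinfection. Killed at 48 h; skin homogenised in saline, plated on TSA 18 h 37°C; Δlog CFU/g versus inoculum. 5 mice/dose, run twice.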
# [17] = fT>MIC in Pseudomonas aeruginosa OC 4354 infected sc dosed SKH1 mouse at 50 mg/kg, sc administered twice at 1 and 3 hrs after infection; type: functional; conditions: route subcutaneous
# Zone of skin [18] = test: fCmax in Staphylococcus aureus infected immunocompetent SKH1 mouse skin at 50 mg/kg, sc; type: ADME, organism-based; parameters: dose 50 mg/kg, route subcutaneous; conditions: in vivo; method in brief: as §1
# [19] = Half life in immunocompetent SKH1 mouse plasma at 50 mg/kg, sc; type: ADME, organism-based; parameters: dose 50 mg/kg, route subcutaneous
# Pseudomonas aeruginosa [20] = test: Antimicrobial activity against Pseudomonas aeruginosa OC 4354 infected in immunocompromized SKH1 mouse assessed as log change in bacterial colony forming unit at 25 mg/kg/day, sc; type: functional; conditions: route subcutaneous; method in brief: as §2
# Staphylococcus aureus [21] = test: Antimicrobial activity against methicillin-susceptible Staphylococcus aureus OC 4172 assessed as inhibition of growth by broth microdilution method; type: functional
# [22] = Half life in immunocompetent SKH1 mouse skin at 50 mg/kg, sc; type: ADME, organism-based, Zone of skin; parameters: dose 50 mg/kg, route subcutaneous; method in brief: as §1
# [23] = Tmax in immunocompetent SKH1 mouse skin at 50 mg/kg, sc; type: ADME, organism-based, Zone of skin; parameters: dose 50 mg/kg, route subcutaneous; method in brief: as §1
# Pseudomonas aeruginosa [24] = test: Antimicrobial activity against Pseudomonas aeruginosa OC 4354 assessed as inhibition of growth by broth microdilution method; type: functional
# Staphylococcus aureus [25] = test: Antimicrobial activity against methicillin-resistant Staphylococcus aureus OC 8525 infected immunocompetent SKH1 mouse assessed as lesion volume at 1.6 mg/kg/day, sc measured after 48 hrs postinfection (reference value: 1535 mm3); conditions: route subcutaneous
# Pseudomonas aeruginosa [26] = test: Antimicrobial activity against Pseudomonas aeruginosa OC 4354 infected in immunocompromized SKH1 mouse assessed as log change in bacterial colony forming unit at 1.6 mg/kg/day, sc; type: functional; conditions: route subcutaneous; method in brief: as §2
# Pseudomonas aeruginosa [27] = test: Antimicrobial activity against Pseudomonas aeruginosa OC 4354 infected in immunocompromized SKH1 mouse assessed as lesion volume at 6.2 mg/kg/day, sc measured after 48 hrs postinfection (reference value: 2195 mm3); type: functional; conditions: route subcutaneous
# Zone of skin [28] = test: fCmax in immunocompromized SKH1 mouse skin at 50 mg/kg, sc; type: ADME, organism-based; parameters: dose 50 mg/kg, route subcutaneous; conditions: in vivo; method in brief: as §1
# Staphylococcus aureus [29] = test: Antimicrobial activity against methicillin-susceptible Staphylococcus aureus Smith OC 4172 infected immunocompetent SKH1 mouse assessed as lesion volume at 100 mg/kg/day, sc measured after 48 hrs postinfection (reference value: 1181 mm3); conditions: route subcutaneous
# [30] = Tmax in immunocompetent SKH1 mouse plasma at 50 mg/kg, sc; type: ADME, organism-based; parameters: dose 50 mg/kg, route subcutaneous; method in brief: as §1
# Staphylococcus aureus [31] = test: Antimicrobial activity against methicillin-resistant Staphylococcus aureus OC 8525 infected immunocompetent SKH1 mouse assessed as lesion volume at 6.2 mg/kg/day, sc measured after 48 hrs postinfection (reference value: 1535 mm3); conditions: route subcutaneous
# Plasma [32] = test: fAUC (0-infinity) in immunocompromized SKH1 mouse plasma at 50 mg/kg, sc; type: ADME, organism-based; parameters: dose 50 mg/kg, route subcutaneous; conditions: in vivo; method in brief: as §1
# Plasma [33] = test: fCmax in immunocompetent SKH1 mouse plasma at 50 mg/kg, sc; type: ADME, organism-based; parameters: dose 50 mg/kg, route subcutaneous; conditions: in vivo; method in brief: as §1
# [34] = Half life in immunocompetent SKH1 mouse plasma at 12.5 mg/kg, sc; type: ADME, organism-based; parameters: dose 12.5 mg/kg, route subcutaneous; method in brief: as §1
# [35] = Tmax in immunocompetent SKH1 mouse plasma at 12.5 mg/kg, sc; type: ADME, organism-based; parameters: dose 12.5 mg/kg, route subcutaneous; method in brief: as §1
# [36] = fT>MIC in Pseudomonas aeruginosa OC 4351 infected sc dosed SKH1 mouse administered in 24 hrs dosing interval; type: functional
compound,measurement,setting,value
Nc1nc(/C(=N/O)C(=O)N[C@@H]2C(=O)N3C(C(=O)O)=C(/C=C4\CCN([C@@H]5CCNC5)C4=O)CS[C@H]23)ns1 [CEFTOBIPROLE],deltalog10CFU,Staphylococcus aureus [1],-1
same,fAUC,Zone of skin [2],652 µg·min/mL
same,fCmax,Zone of skin [3],17 µg/g
same,fCmax,Plasma [4],17 µg/mL
same,fraction unbound,[5],0.84
same,Activity,Pseudomonas aeruginosa [6],1593 mm3
same,Tmax,[7],15 min
same,Activity,Pseudomonas aeruginosa [8],373 mm3
same,Tmax,[9],15 min
same,Tmax,[10],15 min
same,deltalog10CFU,Staphylococcus aureus [11],1.5
same,fAUC,Zone of skin [12],668 µg·min/mL
same,fCmax,Plasma [13],69 µg/mL
same,deltalog10CFU,Staphylococcus aureus [14],-1.7
same,MIC,Pseudomonas aeruginosa [15],4 mg/L
same,deltalog10CFU,Pseudomonas aeruginosa [16],-0.4
same,fT>MIC,[17],2.2 h
same,fCmax,Zone of skin [18],13 µg/g
same,half-life,[19],13 min
same,deltalog10CFU,Pseudomonas aeruginosa [20],-1.3
same,MIC,Staphylococcus aureus [21],0.25 mg/L
same,half-life,[22],19 min
same,Tmax,[23],15 min
same,MIC,Pseudomonas aeruginosa [24],4 mg/L
same,Activity,Staphylococcus aureus [25],1058 mm3
same,deltalog10CFU,Pseudomonas aeruginosa [26],1.7
same,Activity,Pseudomonas aeruginosa [27],1028 mm3
same,fCmax,Zone of skin [28],17 µg/g
same,Activity,Staphylococcus aureus [29],555 mm3
same,Tmax,[30],7.5 min
same,Activity,Staphylococcus aureus [31],896 mm3
same,fAUC,Plasma [32],2011 µg·min/mL
same,fCmax,Plasma [33],66 µg/mL
same,half-life,[34],17 min
same,Tmax,[35],7.5 min
same,fT>MIC,[36],9.1%
